In publication PMC4779681 (Journal of immunology (Baltimore, Md. : 1950), 2016):

How the values were obtained:
[1] = tested on: OT-I T cells; assay: Secondary effectors after N4 OVA peptide footpad rechallenge; format: in vivo, mouse; conditions: for CD45RB^hi frequency, secondary effectors: N4 OVA peptide 10 μg per hind foot pad, draining popliteal LN, 5 days later; for CD62L^lo frequency, CD45RB^lo vs CD45RB^hi fraction: CD45RB^lo vs respective CD45RB^hi population
[2] = tested on: OT-I T cells; assay: In vitro OVA APL OT-I stimulation; format: cell-based, mouse; conditions: for hnRNPLL expression: OT-I cells primed with peptide 3 days in vitro (0.1 μM)
[3] = tested on: OT-I T cells; assay: OT-I primary effector and memory populations after LM-OVA APL infection; format: in vivo, mouse; conditions: for Memory OT-I cells (frequency/number) in pooled secondary lymphoid organs: LM-N4 OVA or LM-V4 OVA infection, week 4-5 post infection, Thy1.1 enrichment; for CD45RB^hi frequency, primary effectors: OT-I in blood, day 7 post LM infection; for CD45RB^hi frequency, memory cells: OT-I in secondary lymphoid tissue, 4 weeks post LM infection; for IL-2 expression by primary effectors: day 7 primary effectors; for Memory phenotype markers CD44, CD127, CD69, Granzyme B: memory OT-I cells primed by LM-OVA APL
Method in brief: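 OT-I donor cells (1.0 × 10⁴, Thy1.1⁺, in PBS) given i.v. to CD45.1⁺ male hosts; 10⁴ CFU LM-OVA APL i.p. 24 h later. Day 7: blood with RBC lysis, gated CD8⁺CD44^hiThy1.1⁺. Week 4 (day 28–35): spleen plus pooled LNs, anti-Thy1.1 PE/anti-PE bead enrichment. Cytokines by intracellular staining after 5 h at 37 C with 1 μM N4 OVA peptide plus GolgiPlug. Counts by counting beads.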

[4] = tested on: OT-I T cells; assay: Sorted Q4 OVA primed OT-I cells transferred and rechallenged with N4 OVA peptide; format: in vivo, mouse; conditions: N4 OVA peptide rechallenge in naïve congenic hosts, day 5, p=0.0012
Method in brief: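 OT-I splenocytes (3×10⁶) were primed for 3 days with 0.1 μM Q4 OVA peptide, 0.1 μg/mL anti-CD28 and 10 ng/mL IL-2. Dead cells were removed, then cells were cultured overnight in 10 ng/mL IL-15. Live CD8⁺CD44^hiThy1.1⁺ cells were sorted into CD45RB^hi/lo, transferred to naïve congenic hosts and rechallenged with N4 OVA peptide. CD45RB was assessed 5 days later; 2–3 independent experiments.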

[5] = tested on: OT-I T cells; conditions: between N4 and V4 OVA; cited from earlier work
[6] = tested on: OT-I T cells; format: in vivo, mouse; conditions: vs N4 OVA primed
Method in brief: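 Memory mice, OT-I-transferred and LM-infected, received full-thickness tail and ear skin grafts expressing N4 OVA on the dorsal thorax 5 weeks post infection. Draining LN OT-I cells were counted with counting beads on day 5 post graft. Fold expansion was taken from day 0 to day 5.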

| Sequence | CD45RB^hi frequency, secondary effectors [1] [%] | CD62L^lo frequency, CD45RB^lo vs CD45RB^hi fraction ([1]; secondary effectors) | hnRNPLL expression [2] | Memory OT-I cells (frequency/number) in pooled secondary lymphoid organs [3] | CD45RB^hi frequency, primary effectors [3] [%] | CD45RB^hi frequency, memory cells [3] [%] | IL-2 expression by primary effectors [3] | Memory phenotype markers CD44, CD127, CD69, Granzyme B [3] | also measured |
| --- | --- | --- | --- | --- | --- | --- | --- | --- | --- |
| SIINFEKL [N4 OVA] | 30.2±3.39 | greater frequency | increased | 8.0×10^4±3.3×10^4 | 48.9±2.2 | 54.7±6.76 | similarly low levels of IL-2 | high levels of CD44 and CD127, and low levels of CD69 and Granzyme B | Nur77 and CD69 expression, CD45RB^hi vs CD45RB^lo cells ([2]; V4 OVA Tm cells restimulated 5 h with N4 OVA or OVA APL, 0.1 μM): significantly greater in CD45RB^hi cells |
| SIIQFEKL [Q4 OVA] | – | – | – | – | – | – | – | – | Proliferation of sorted CD45RB^hi vs CD45RB^lo cells [4]: proliferated to a significantly greater number |
| SIIVFEKL [V4 OVA] | 19.6±1.96 | greater frequency | not induced | 1.3×10^3±5.3×10^2 | 68.7±3.6 | 79.3±3.4 | similarly low levels of IL-2 | high levels of CD44 and CD127, and low levels of CD69 and Granzyme B | Range in relative functional avidity [5]: 680 fold; PD-1 expression in CD45RB^lo fraction ([1]; secondary effectors): significantly upregulated; IL-2Rβ (CD122) expression ([1]; secondary effectors, CD45RB^lo vs CD45RB^hi): significantly lower; CD62L^lo frequency within CD45RB^lo population ([1]; secondary effectors, V4 OVA vs N4 OVA primed CD45RB^lo): slightly smaller frequency; IFN-γ^+ or TNF^+ frequency, CD45RB^lo vs CD45RB^hi ([1]; secondary effectors, high affinity rechallenge): did not possess greater frequencies; Loss of CD45RB^hi cells relative to resting memory ([1]; secondary effectors, vs N4 OVA primed): significantly greater; IL-2Rα (CD25) expression, CD45RB^lo cells ([1]; vs CD45RB^hi cells and N4 OVA primed CD45RB^lo cells): significantly higher levels; Fold expansion of memory cells post graft ([6]; day 0 to day 5 post N4 OVA skin graft): greater fold expansion; Number of OT-I cells recovered in draining lymph nodes ([6]; day 5 post N4 OVA skin graft): fewer; Fold lower frequency of CD8^+ OT-I effectors in blood vs N4 OVA priming ([3]; day 7 post LM infection (10^4 CFU i.p.), 10^4 OT-I transferred): ~ 80 fold; Fold lower frequency of memory OT-I cells vs N4 OVA priming ([3]; secondary lymphoid organs, memory, LM infection): 61 fold |
